Target: 5-hydroxytryptamine receptor 2A (Homo sapiens, UniProt P28223)
Assay: Agonist activity at human recombinant 5HT2A receptor expressed in Swiss mouse 3T3 cells assessed as induction of calcium mobilization by FLIPR assay
Type: functional, cell-based
Details: not given

Chain of 5-hydroxytryptamine receptor 2A (P28223 whole entry): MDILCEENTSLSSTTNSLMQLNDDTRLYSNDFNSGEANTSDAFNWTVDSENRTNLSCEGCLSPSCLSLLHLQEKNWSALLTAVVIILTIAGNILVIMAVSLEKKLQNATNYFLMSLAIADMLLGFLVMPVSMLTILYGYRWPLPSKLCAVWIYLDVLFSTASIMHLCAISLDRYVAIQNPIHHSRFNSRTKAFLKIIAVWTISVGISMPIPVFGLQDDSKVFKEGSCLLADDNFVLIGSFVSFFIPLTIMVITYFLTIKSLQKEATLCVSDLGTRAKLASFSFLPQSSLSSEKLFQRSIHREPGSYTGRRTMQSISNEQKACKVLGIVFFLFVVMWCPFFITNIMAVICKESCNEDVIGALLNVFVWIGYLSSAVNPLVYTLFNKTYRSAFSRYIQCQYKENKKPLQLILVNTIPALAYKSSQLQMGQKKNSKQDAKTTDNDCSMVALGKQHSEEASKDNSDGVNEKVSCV

Compound	EC50 [µM]
O=c1ccc(N2CCNCC2)nn1CCOc1ccccc1Cl	0.254
Clc1ccccc1CCOc1cncc(N2CCNCC2)n1	0.308
C[C@@H]1CNCCN1c1ccc(=O)n(CCOc2ccccc2C(F)(F)F)n1	0.041
C[C@@H]1CNCCN1c1ccc(=O)n(CCOc2ccccc2Cl)n1	0.114
C[C@@H](COc1ccccc1Cl)n1nc(N2CCNCC2)ccc1=O	0.065
O=c1ccc(N2CCNCC2)nn1CCOc1ccccc1C(F)(F)F	1.09

Same assay, conditions: NIH3T3

Compound	Emax [%]
O=c1ccc(N2CCNCC2)nn1CCOc1ccccc1Cl	41
Clc1ccccc1CCOc1cncc(N2CCNCC2)n1	56
Clc1cccc(N2CCNCC2)c1	58
C[C@@H]1CNCCN1c1ccc(=O)n(CCOc2ccccc2C(F)(F)F)n1	61
C[C@@H]1CNCCN1c1ccc(=O)n(CCOc2ccccc2Cl)n1	42
C[C@@H](COc1ccccc1Cl)n1nc(N2CCNCC2)ccc1=O	69
O=c1ccc(N2CCNCC2)nn1CCOc1ccccc1C(F)(F)F	49

Target: 5-hydroxytryptamine receptor 2B (Homo sapiens, UniProt P41595)
Assay: Agonist activity at human recombinant 5HT2B receptor expressed in Swiss mouse 3T3 cells assessed as induction of calcium mobilization by FLIPR assay
Type: functional, cell-based
Details: not given

Chain of 5-hydroxytryptamine receptor 2B (P41595 whole entry): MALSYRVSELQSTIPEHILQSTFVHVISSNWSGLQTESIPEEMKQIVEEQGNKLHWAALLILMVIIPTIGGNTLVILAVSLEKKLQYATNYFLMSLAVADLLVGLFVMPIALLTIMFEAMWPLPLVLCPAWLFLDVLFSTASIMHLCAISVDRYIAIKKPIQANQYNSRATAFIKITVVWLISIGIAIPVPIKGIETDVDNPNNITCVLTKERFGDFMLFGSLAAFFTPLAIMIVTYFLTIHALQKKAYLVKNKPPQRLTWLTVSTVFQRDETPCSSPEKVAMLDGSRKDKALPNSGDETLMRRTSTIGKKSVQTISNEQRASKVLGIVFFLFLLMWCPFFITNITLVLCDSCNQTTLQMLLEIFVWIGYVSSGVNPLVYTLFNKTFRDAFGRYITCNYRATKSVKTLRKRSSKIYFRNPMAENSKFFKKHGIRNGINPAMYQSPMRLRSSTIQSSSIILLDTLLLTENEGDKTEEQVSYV

Compound	EC50 [µM]
O=c1ccc(N2CCNCC2)nn1CCOc1ccccc1Cl	> 10
Clc1ccccc1CCOc1cncc(N2CCNCC2)n1	0.187
C[C@@H]1CNCCN1c1ccc(=O)n(CCOc2ccccc2C(F)(F)F)n1	> 2.61
C[C@@H]1CNCCN1c1ccc(=O)n(CCOc2ccccc2Cl)n1	> 10
C[C@@H](COc1ccccc1Cl)n1nc(N2CCNCC2)ccc1=O	0.506
O=c1ccc(N2CCNCC2)nn1CCOc1ccccc1C(F)(F)F	> 10

Same assay, conditions: NIH3T3

Compound	Emax [%]
Clc1ccccc1CCOc1cncc(N2CCNCC2)n1	42
C[C@@H](COc1ccccc1Cl)n1nc(N2CCNCC2)ccc1=O	30

System: Canis familiaris
Assay: Plasma concentration in continuous iv dosed dog
Type: ADME, organism-based, Canis lupus familiaris
Details: in vivo

Compound	concentration [nM]
C[C@@H]1CNCCN1c1ccc(=O)n(CCOc2ccccc2C(F)(F)F)n1	52

System: not listed separately
Assay: Metabolic stability in human liver microsomes
Type: ADME, Microsome
Details: read-out: Stability

Compound	microsomal CLint [µL/min/mg]
O=c1ccc(N2CCNCC2)nn1CCOc1ccccc1Cl	< 7
Clc1ccccc1CCOc1cncc(N2CCNCC2)n1	94
C[C@@H]1CNCCN1c1ccc(=O)n(CCOc2ccccc2Cl)n1	9.8

Target: 5-hydroxytryptamine receptor 1D (Homo sapiens) (UniProt P28221)
Assay: Binding affinity to human 5HT1D receptor
Details: not given

Chain of 5-hydroxytryptamine receptor 1D (Homo sapiens) (P28221 whole entry): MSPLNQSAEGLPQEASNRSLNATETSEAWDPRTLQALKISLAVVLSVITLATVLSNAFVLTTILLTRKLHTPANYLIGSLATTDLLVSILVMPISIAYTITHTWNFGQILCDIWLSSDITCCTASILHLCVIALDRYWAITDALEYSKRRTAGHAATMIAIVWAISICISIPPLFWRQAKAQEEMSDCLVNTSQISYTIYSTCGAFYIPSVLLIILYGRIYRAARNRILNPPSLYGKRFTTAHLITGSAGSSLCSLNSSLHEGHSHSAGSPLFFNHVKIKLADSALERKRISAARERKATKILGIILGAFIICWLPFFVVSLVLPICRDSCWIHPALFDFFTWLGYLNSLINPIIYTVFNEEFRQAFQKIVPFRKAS

Compound	Activity [nM]
C[C@@H]1CNCCN1c1ccc(=O)n(CCOc2ccccc2C(F)(F)F)n1	< 1000

System: not listed separately
Assay: Lipophilicity, log D at pH 7.4
Type: physicochemical
Details: buffer

Compound	logD
O=c1ccc(N2CCNCC2)nn1CCOc1ccccc1Cl	0.6
Clc1ccccc1CCOc1cncc(N2CCNCC2)n1	2.2
C[C@@H]1CNCCN1c1ccc(=O)n(CCOc2ccccc2Cl)n1	0.9

Target: GABA-A receptor; agonist GABA site (Homo sapiens) (UniProt P14867+P47870+P28472+P48169+P34903+P18505+P47869+P31644+Q16445)
Assay: Binding affinity to human GABAA receptor
Type: protein-complex assay
Details: not given

Compound	Activity [nM]
C[C@@H]1CNCCN1c1ccc(=O)n(CCOc2ccccc2C(F)(F)F)n1	< 1000

System: not listed separately
Assay: Efflux ratio of permeability across MDCK cell membrane
Type: ADME, cell-based, Canis lupus familiaris
Details: dog

Compound	efflux ratio
O=c1ccc(N2CCNCC2)nn1CCOc1ccccc1Cl	5
Clc1ccccc1CCOc1cncc(N2CCNCC2)n1	2
C[C@@H]1CNCCN1c1ccc(=O)n(CCOc2ccccc2Cl)n1	6

Target: T1, 5-hydroxytryptamine receptor 2C (Homo sapiens, UniProt P28335)
T1 sequence (P28335 whole entry): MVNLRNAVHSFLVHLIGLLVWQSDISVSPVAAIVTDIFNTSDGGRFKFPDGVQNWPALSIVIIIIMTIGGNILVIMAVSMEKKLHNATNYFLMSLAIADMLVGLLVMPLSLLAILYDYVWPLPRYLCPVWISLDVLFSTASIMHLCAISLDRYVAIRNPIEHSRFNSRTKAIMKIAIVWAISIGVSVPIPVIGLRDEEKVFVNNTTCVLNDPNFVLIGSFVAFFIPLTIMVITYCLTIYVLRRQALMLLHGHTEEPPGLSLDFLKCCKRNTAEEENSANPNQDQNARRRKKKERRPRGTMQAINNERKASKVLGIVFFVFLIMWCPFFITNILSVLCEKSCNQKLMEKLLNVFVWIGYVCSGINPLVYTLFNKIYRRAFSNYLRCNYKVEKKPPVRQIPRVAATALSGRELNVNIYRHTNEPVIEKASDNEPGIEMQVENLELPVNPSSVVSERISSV
Assay: (§1) Agonist activity at human recombinant 5HT2C receptor expressed in CHOK1 cells assessed as induction of calcium mobilization by FLIPR assay
Type: functional, cell-based, CHO-K1
Details: not given

Compound	EC50 [µM]
Cc1cc(=O)n(CCOc2ccccc2Cl)nc1N1CCNCC1	0.51
O=c1ccc(N2CCNCC2)nn1CCOc1ccccc1Br	0.101
COc1ccccc1OCCn1nc(N2CCNCC2)ccc1=O	> 10
C[C@H]1CNCCN1c1ccc(=O)n(CCOc2ccccc2Cl)n1	> 10
O=c1ccc(N2CCNCC2)nn1CCOc1ccccc1Cl	0.164
Clc1ccccc1CCOc1cncc(N2CCNCC2)n1	0.01
C[C@@H]1CNCCN1c1ccc(=O)n(CCOc2ccccc2C(F)(F)F)n1	0.011
C[C@H](COc1ccccc1Cl)n1nc(N2CCNCC2)ccc1=O	> 1.92
Cc1ccccc1OCCn1nc(N2CCNCC2)ccc1=O	> 4.55
Cc1cc(N2CCNCC2)nn(CCOc2ccccc2Cl)c1=O	> 10
C[C@H]1CN(c2ccc(=O)n(CCOc3ccccc3Cl)n2)CCN1	> 10
O=c1ccc(N2CCNCC2)nn1CCOc1cccc(Cl)c1Cl	> 2.13
O=c1ccc(N2CCNCC2)nn1CCOc1cccc(Cl)c1	> 10
C[C@@H]1CNCCN1c1ccc(=O)n(CCOc2ccccc2Cl)n1	0.025
C[C@@H](Cn1nc(N2CCNCC2)ccc1=O)Oc1ccccc1Cl	0.36
O=c1ccc(N2CCNCC2)nn1CCOc1ccccc1	> 10
CC[C@@H]1CNCCN1c1ccc(=O)n(CCOc2ccccc2Cl)n1	0.407
O=c1c2c(c(N3CCNCC3)nn1CCOc1ccccc1Cl)CCC2	> 10
O=CC1CNCCN1c1ccc(=O)n(CCOc2ccccc2Cl)n1 (stereo not given)	> 9.98
N#Cc1ccccc1OCCn1nc(N2CCNCC2)ccc1=O	0.114
C[C@@H](COc1ccccc1Cl)n1nc(N2CCNCC2)ccc1=O	0.025
O=c1ccc(N2CCNCC2)nn1CCOc1ccccc1C(F)(F)F	0.047
O=c1ccc(N2CCNCC2)nn1CCOc1ccc(Cl)cc1	> 10
C[C@H](Cn1nc(N2CCNCC2)ccc1=O)Oc1ccccc1Cl	0.858

Target: T2, 5-hydroxytryptamine receptor 2C (Homo sapiens) (UniProt P28335)
T2 sequence (whole entry): T1 sequence (P28335 whole entry)
Assay: as §1
Type: functional, cell-based
Details: CHO-K1

Compound	Emax [%]
Cc1cc(=O)n(CCOc2ccccc2Cl)nc1N1CCNCC1	31
O=c1ccc(N2CCNCC2)nn1CCOc1ccccc1Br	34
O=c1ccc(N2CCNCC2)nn1CCOc1ccccc1Cl	58
Clc1ccccc1CCOc1cncc(N2CCNCC2)n1	69
C[C@@H]1CNCCN1c1ccc(=O)n(CCOc2ccccc2C(F)(F)F)n1	51
C[C@H](COc1ccccc1Cl)n1nc(N2CCNCC2)ccc1=O	55
Cc1ccccc1OCCn1nc(N2CCNCC2)ccc1=O	36
C[C@@H]1CNCCN1c1ccc(=O)n(CCOc2ccccc2Cl)n1	51
C[C@@H](Cn1nc(N2CCNCC2)ccc1=O)Oc1ccccc1Cl	87
CC[C@@H]1CNCCN1c1ccc(=O)n(CCOc2ccccc2Cl)n1	41
N#Cc1ccccc1OCCn1nc(N2CCNCC2)ccc1=O	69
C[C@@H](COc1ccccc1Cl)n1nc(N2CCNCC2)ccc1=O	77
O=c1ccc(N2CCNCC2)nn1CCOc1ccccc1C(F)(F)F	45
C[C@H](Cn1nc(N2CCNCC2)ccc1=O)Oc1ccccc1Cl	53

System: Canis familiaris
Assay: Increase in urethral pressure in continuous iv dosed dog model of stress urinary incontinence
Type: functional, Canis lupus familiaris, Urethra
Details: not given

Compound	Activity [%]
C[C@@H]1CNCCN1c1ccc(=O)n(CCOc2ccccc2C(F)(F)F)n1	>20

Target: T1, 5-hydroxytryptamine receptor 2C
Assay: Displacement of [3H]meselurgine from human recombinant 5HT2C receptor expressed in Swiss mouse 3T3 cells by SPA
Type: cell-based
Details: not given
Method in brief: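 Competition binding against [3H]-meselurgine at the human 5-HT2C receptor, read by scintillation proximity assay, using membrane preparations made from Swiss 3T3 cells expressing the recombinant receptor.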

Compound	Ki [µM]
O=c1ccc(N2CCNCC2)nn1CCOc1ccccc1Cl	1.6
C[C@@H]1CNCCN1c1ccc(=O)n(CCOc2ccccc2C(F)(F)F)n1	0.089
C[C@@H]1CNCCN1c1ccc(=O)n(CCOc2ccccc2Cl)n1	0.325
C[C@@H](COc1ccccc1Cl)n1nc(N2CCNCC2)ccc1=O	0.728
O=c1ccc(N2CCNCC2)nn1CCOc1ccccc1C(F)(F)F	0.424

Target: 5-hydroxytryptamine receptor 1B (Homo sapiens) (UniProt P28222)
Assay: Binding affinity to human 5HT1B receptor
Details: not given

Chain of 5-hydroxytryptamine receptor 1B (Homo sapiens) (P28222 whole entry): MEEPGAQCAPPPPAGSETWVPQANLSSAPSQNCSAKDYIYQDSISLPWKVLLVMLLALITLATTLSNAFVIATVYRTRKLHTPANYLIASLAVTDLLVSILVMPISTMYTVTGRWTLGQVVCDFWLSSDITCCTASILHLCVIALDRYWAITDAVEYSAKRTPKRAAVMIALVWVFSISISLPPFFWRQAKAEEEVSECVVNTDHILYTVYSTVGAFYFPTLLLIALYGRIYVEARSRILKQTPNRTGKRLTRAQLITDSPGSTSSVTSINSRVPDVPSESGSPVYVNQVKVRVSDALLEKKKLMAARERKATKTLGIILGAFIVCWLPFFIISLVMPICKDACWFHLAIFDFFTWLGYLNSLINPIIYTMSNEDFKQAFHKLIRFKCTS

Compound	Activity [nM]
C[C@@H]1CNCCN1c1ccc(=O)n(CCOc2ccccc2C(F)(F)F)n1	< 1000

Target: 5-hydroxytryptamine receptor 6 (Homo sapiens) (UniProt P50406)
Assay: Binding affinity to human 5HT6 receptor
Details: not given

Chain of 5-hydroxytryptamine receptor 6 (Homo sapiens) (P50406 whole entry): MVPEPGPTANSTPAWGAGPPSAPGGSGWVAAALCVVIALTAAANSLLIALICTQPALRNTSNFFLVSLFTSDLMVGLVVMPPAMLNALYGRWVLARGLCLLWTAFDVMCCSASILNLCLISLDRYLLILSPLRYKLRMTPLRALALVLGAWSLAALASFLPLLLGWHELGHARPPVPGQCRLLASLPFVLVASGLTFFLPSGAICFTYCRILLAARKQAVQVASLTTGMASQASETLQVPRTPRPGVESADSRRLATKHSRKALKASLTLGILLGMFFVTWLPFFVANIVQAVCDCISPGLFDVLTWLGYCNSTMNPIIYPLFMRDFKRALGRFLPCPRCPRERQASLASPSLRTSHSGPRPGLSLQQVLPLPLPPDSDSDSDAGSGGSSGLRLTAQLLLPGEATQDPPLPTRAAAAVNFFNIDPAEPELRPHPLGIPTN

Compound	Activity [nM]
C[C@@H]1CNCCN1c1ccc(=O)n(CCOc2ccccc2C(F)(F)F)n1	< 1000

Target: T3, B2 bradykinin receptor (Homo sapiens) (UniProt P30411)
T3 sequence (whole entry): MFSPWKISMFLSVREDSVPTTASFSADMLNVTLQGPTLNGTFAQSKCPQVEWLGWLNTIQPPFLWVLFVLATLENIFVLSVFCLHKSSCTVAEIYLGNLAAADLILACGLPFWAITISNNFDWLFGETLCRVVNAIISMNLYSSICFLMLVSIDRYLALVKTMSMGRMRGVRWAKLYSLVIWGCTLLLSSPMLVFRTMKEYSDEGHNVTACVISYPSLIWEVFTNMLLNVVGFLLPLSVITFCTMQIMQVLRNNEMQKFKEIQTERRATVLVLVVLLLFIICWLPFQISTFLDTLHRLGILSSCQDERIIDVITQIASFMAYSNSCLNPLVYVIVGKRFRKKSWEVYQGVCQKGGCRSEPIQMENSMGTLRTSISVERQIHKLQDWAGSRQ
Assay: Binding affinity to human bradykinin B2 receptor
Details: not given

Compound	Activity [nM]
C[C@@H]1CNCCN1c1ccc(=O)n(CCOc2ccccc2C(F)(F)F)n1	< 1000
